Laboratory results as given in ChEMBL document CHEMBL1687824, “Overexpression of patA and patB, which encode ABC transporters, is associated with fluoroquinolone resistance in clinical isolates of Streptococcus pneumoniae” (2011).
In brackets after ≈: the same amount, converted by molar mass.

Legend:
Assay type in all cases: functional
[1] = system: Streptococcus pneumoniae; test: Antibacterial activity against fluoroquinolone, dye-resistant Streptococcus pneumoniae by standardized agar doubling dilution method in presence of 20 ug/ml reserpine efflux pump inhibitor
Procedure, shortened: (§1)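 MIC by agar doubling dilution following BSAC guidelines. Strains grown in brain heart infusion broth 24 h at 37°C in 5% CO2. Where an efflux pump inhibitor applies, MIC redetermined with reserpine at 20 μg/ml or sodium orthovanadate at 50 μM. Synergy taken as a fall in MIC of ≥2 dilutions with inhibitor present. Dye resistance defined relative to R6 (both dyes ≥2 dilutions higher).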

[2] = system: Streptococcus pneumoniae; test: Antibacterial activity against fluoroquinolone, dye-resistant Streptococcus pneumoniae by standardized agar doubling dilution method; procedure, shortened: as §1
[3] = system: Streptococcus pneumoniae; test: Antibacterial activity against wild type Streptococcus pneumoniae M3 NCTC 7466 type 2 by standardized agar doubling dilution method; procedure, shortened: as §1
[4] = system: Streptococcus pneumoniae; test: Antibacterial activity against fluoroquinolone, dye-resistant Streptococcus pneumoniae by standardized agar doubling dilution method in presence of 50 uM sodium orthovanadate efflux pump inhibitor; procedure, shortened: as §1
[5] = system: Streptococcus pneumoniae; test: Antibacterial activity against fluoroquinolone-resistant Streptococcus pneumoniae by standardized agar doubling dilution method; procedure, shortened: as §1
[6] = system: Streptococcus pneumoniae; test: Antibacterial activity against fluoroquinolone, dye-resistant Streptococcus pneumoniae M42 overexpressing patA, patB by standardized agar doubling dilution method; procedure, shortened: as §1
[7] = system: Streptococcus pneumoniae; test: Antibacterial activity against Streptococcus pneumoniae M298 overexpressing patA, patB and inactivated patA with single mutation by standardized agar doubling dilution method
Procedure, shortened: (§2)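 MICs determined by BSAC standardized agar doubling dilution. Strains were grown in brain heart infusion broth for 24 h at 37°C in 5% CO2. Inhibitor arms had reserpine at 20 μg/ml or sodium orthovanadate at 50 μM in the agar. Mutants were made by transforming magellan2 insertion amplimers into clinical isolates and selecting on spectinomycin 100 mg/liter, with a no-DNA spontaneous-mutation control.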

[8] = system: Streptococcus pneumoniae; test: Antibacterial activity against fluoroquinolone, dye-resistant Streptococcus pneumoniae M45 overexpressing patA, patB by standardized agar doubling dilution method; procedure, shortened: as §1
[9] = system: Streptococcus pneumoniae; test: Antibacterial activity against Streptococcus pneumoniae M45A overexpressing patA, patB and inactivated patA with single mutation by standardized agar doubling dilution method
Procedure, shortened: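 MICs were determined by agar doubling dilution following BSAC guidelines, with no efflux inhibitor. Strains were grown in brain heart infusion broth for 24 h at 37°C in 5% CO2. Species identity was confirmed by Gram stain, optochin sensitivity and capsule test. Control strain R6 was tested alongside.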

[10] = system: Streptococcus pneumoniae; test: Antibacterial activity against fluoroquinolone, dye-resistant Streptococcus pneumoniae M74 overexpressing patA, patB by standardized agar doubling dilution method; procedure, shortened: as §1
[11] = system: Streptococcus pneumoniae; test: Antibacterial activity against Streptococcus pneumoniae M305 overexpressing patA, patB and inactivated patB with single mutation by standardized agar doubling dilution method; procedure, shortened: as §2
[12] = system: Streptococcus pneumoniae; test: Antibacterial activity against Streptococcus pneumoniae M311 overexpressing patA, patB and inactivated patA with single mutation by standardized agar doubling dilution method; procedure, shortened: as §2
[13] = system: Streptococcus pneumoniae; test: Antibacterial activity against Streptococcus pneumoniae M309 overexpressing patA, patB and inactivated patB with single mutation by standardized agar doubling dilution method; procedure, shortened: as §2
[14] = system: Streptococcus pneumoniae; test: Antibacterial activity against fluoroquinolone, dye-resistant Streptococcus pneumoniae M45 overexpressing patA, patB by standardized agar doubling dilution method in presence of 20 ug/ml reserpine efflux pump inhibitor; procedure, shortened: as §1
[15] = system: Streptococcus pneumoniae; test: Antibacterial activity against Streptococcus pneumoniae M305 overexpressing patA, patB and inactivated patB with single mutation by standardized agar doubling dilution method in presence of 20 ug/ml reserpine efflux pump inhibitor; procedure, shortened: as §2
[16] = system: Streptococcus pneumoniae; test: Antibacterial activity against Streptococcus pneumoniae M87A overexpressing patA, patB and inactivated patA with single mutation by standardized agar doubling dilution method in presence of 20 ug/ml reserpine efflux pump inhibitor
Procedure, shortened: (§3)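 MICs were determined by BSAC agar doubling dilution in the presence of reserpine at 20 μg/ml. Strains were grown in BHI broth for 24 h at 37°C in 5% CO2, with R6 as control. Synergy was defined as an MIC drop of ≥2 dilutions with the inhibitor.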

[17] = system: Streptococcus pneumoniae; test: Antibacterial activity against Streptococcus pneumoniae M319 overexpressing patA, patB and inactivated patB with single mutation by standardized agar doubling dilution method in presence of 20 ug/ml reserpine efflux pump inhibitor; procedure, shortened: as §3
[18] = system: Streptococcus pneumoniae; test: Antibacterial activity against Streptococcus pneumoniae M302 overexpressing patA, patB and inactivated patA with single mutation by standardized agar doubling dilution method in presence of 20 ug/ml reserpine efflux pump inhibitor; procedure, shortened: as §2
[19] = system: Streptococcus pneumoniae; test: Antibacterial activity against fluoroquinolone-resistant Streptococcus pneumoniae M98 FQ-R overexpressing patA, patB by standardized agar doubling dilution method in presence of 20 ug/ml reserpine efflux pump inhibitor
Procedure, shortened: (§4)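 MIC by agar doubling dilution per BSAC guidelines; strains pregrown in brain heart infusion broth 24 h, 37°C, 5% CO2. MICs measured alone and with efflux pump inhibitors reserpine (20 μg/ml) or sodium orthovanadate (50 μM); synergy defined as ≥2-dilution MIC reduction in presence of inhibitor.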

[20] = system: Streptococcus pneumoniae; test: Antibacterial activity against Streptococcus pneumoniae M314 overexpressing patA, patB and inactivated patA with single mutation by standardized agar doubling dilution method in presence of 20 ug/ml reserpine efflux pump inhibitor; procedure, shortened: as §2
[21] = system: Streptococcus pneumoniae; test: Antibacterial activity against fluoroquinolone-resistant Streptococcus pneumoniae M100 FQ-R overexpressing patA, patB by standardized agar doubling dilution method in presence of 20 ug/ml reserpine efflux pump inhibitor; procedure, shortened: as §4
[22] = system: Streptococcus pneumoniae; test: Antibacterial activity against Streptococcus pneumoniae M308 overexpressing patA, patB and inactivated patB with single mutation by standardized agar doubling dilution method in presence of 20 ug/ml reserpine efflux pump inhibitor; procedure, shortened: as §2
[23] = system: Streptococcus pneumoniae; test: Antibacterial activity against Streptococcus pneumoniae M45B overexpressing patA, patB and inactivated patB with single mutation by standardized agar doubling dilution method in presence of 50 uM sodium orthovanadate efflux pump inhibitor
Procedure, shortened: (§5)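 MICs were determined by BSAC agar doubling dilution in the presence of sodium orthovanadate at 50 μM. Cultures were grown in BHI broth for 24 h at 37°C in 5% CO2, with R6 as control. Synergy was defined as an MIC reduction of ≥2 dilutions with the inhibitor present.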

[24] = system: Streptococcus pneumoniae; test: Antibacterial activity against Streptococcus pneumoniae M50A overexpressing patA, patB and inactivated patA with single mutation by standardized agar doubling dilution method in presence of 50 uM sodium orthovanadate efflux pump inhibitor; procedure, shortened: as §5
[25] = system: Streptococcus pneumoniae; test: Antibacterial activity against Streptococcus pneumoniae M301 overexpressing patA, patB and inactivated patA with single mutation by standardized agar doubling dilution method in presence of 50 uM sodium orthovanadate efflux pump inhibitor; procedure, shortened: as §2
[26] = system: Streptococcus pneumoniae; test: Antibacterial activity against Streptococcus pneumoniae M310 overexpressing patA, patB and inactivated patB with single mutation by standardized agar doubling dilution method in presence of 50 uM sodium orthovanadate efflux pump inhibitor; procedure, shortened: as §2
[27] = system: Streptococcus pneumoniae; test: Antibacterial activity against Streptococcus pneumoniae M316 overexpressing patA, patB and inactivated patA with single mutation by standardized agar doubling dilution method in presence of 50 uM sodium orthovanadate efflux pump inhibitor; procedure, shortened: as §5
[28] = system: Streptococcus pneumoniae; test: Antibacterial activity against Streptococcus pneumoniae M307 overexpressing patA, patB and inactivated patB with single mutation by standardized agar doubling dilution method in presence of 50 uM sodium orthovanadate efflux pump inhibitor; procedure, shortened: as §2
[29] = system: Streptococcus pneumoniae; test: Antibacterial activity against Streptococcus pneumoniae M46B overexpressing patA, patB and inactivated patB with single mutation by standardized agar doubling dilution method in presence of 50 uM sodium orthovanadate efflux pump inhibitor; procedure, shortened: as §5

Structure (SMILES)	MIC90 [1]	MIC90 [2]	MIC [3]	MIC90 [4]	MIC90 [5]	MIC [6]	MIC [7]	MIC [8]	MIC [9]	MIC [10]	MIC [11]	MIC [12]	MIC [13]	MIC [14]	MIC [15]	MIC [16]	MIC [17]	MIC [18]	MIC [19]	MIC [20]	also measured
CC[n+]1c(-c2ccccc2)c2cc(N)ccc2c2ccc(N)cc21.[Br-] [HOMIDIUM BROMIDE]	0.5 mg/L	8 mg/L	2 mg/L	1 mg/L	2 mg/L	8 mg/L	0.5 mg/L	4 mg/L	0.5 mg/L	4 mg/L	0.5 mg/L	0.5 mg/L	16 mg/L	0.5 mg/L	0.5 mg/L	0.5 mg/L	0.5 mg/L	0.5 mg/L	0.12 mg/L	0.5 mg/L	MIC [21]: 0.25 mg/L; MIC [22]: 0.25 mg/L; MIC [23]: 0.5 mg/L; MIC [24]: 0.5 mg/L; MIC [25]: 0.25 mg/L; MIC [26]: 8 mg/L; MIC [27]: 0.5 mg/L; MIC [28]: 2 mg/L; MIC [29]: 0.5 mg/L
O=C(O)c1cn(C2CC2)c2cc(N3CCNCC3)c(F)cc2c1=O [CIPROFLOXACIN]	4 mg/L	16 mg/L (≈ 48.3 µM)	1 mg/L (≈ 3.02 µM)	8 mg/L	8 mg/L (≈ 24.1 µM)	64 mg/L (≈ 193 µM)	8 mg/L (≈ 24.1 µM)	4 mg/L (≈ 12.1 µM)	1 mg/L (≈ 3.02 µM)	64 mg/L (≈ 193 µM)	8 mg/L (≈ 24.1 µM)	8 mg/L (≈ 24.1 µM)	4 mg/L (≈ 12.1 µM)	1 mg/L	8 mg/L	8 mg/L	16 mg/L	4 mg/L	2 mg/L	8 mg/L	MIC [21]: 2 mg/L; MIC [22]: 1 mg/L; MIC [23]: 1 mg/L; MIC [24]: 4 mg/L; MIC [25]: 8 mg/L; MIC [26]: 2 mg/L; MIC [27]: 8 mg/L; MIC [28]: 8 mg/L; MIC [29]: 0.12 mg/L
